# T cruzi growth-1 – T. cruzi intracellular proliferation inhibitors, primary screen, cell-based, beta-gal Tulahuen parasites, NIH3T3 host, luminescence; AID 624255, 2012; inhibition, % at 8.34 µM; 77,000 tested, 5.9% active; T. cruzi beta-gal in NIH3T3, GalScreen luminescence, 90 h;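 active = mean inhibition above about 93%, with at least 55% of replicates each passing it, limit read from the data, passing the limit was not always enough; inconclusive = only one of those two conditions holds; inactive = neither condition holds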
# IDH1 R132H inh – inhibitors of IDH1 R132H reductase, primary screen, biochemical, plate reader, single point | diaphorase/resazurin fluorescence, 60 min | inhibition, % at 10 µM | 70,000 tested, 0.18% active | AID 624101, 2012; in the data active = inhibition above about 34%; inconclusive = no clear call, values can overlap the other calls; inactive = below about 11%;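 also: 0% = DMSO and 100% = no enzyme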
# GASC1 inh – inhibitors of GASC-1 (KDM4C) histone demethylase, primary screen, biochemical, single concentration HTS | Lysine-specific demethylase 4C (Homo sapiens), Q9H3R0 | GST-KDM4C 2-372, H3K9me3 peptide, LANCE TR-FRET | inhibition, % at 12.5 µM | 96,000 tested, 0.15% active | AID 720574, 2013;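 active = mean replicate inhibition above about 25%, with at least 55% of replicates also reaching it, limit read from the data, passing the limit was not always enough; inconclusive = only one of those two conditions met; inactive = neither condition met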
# Target sequence (Q9H3R0 2-372 limits assumed): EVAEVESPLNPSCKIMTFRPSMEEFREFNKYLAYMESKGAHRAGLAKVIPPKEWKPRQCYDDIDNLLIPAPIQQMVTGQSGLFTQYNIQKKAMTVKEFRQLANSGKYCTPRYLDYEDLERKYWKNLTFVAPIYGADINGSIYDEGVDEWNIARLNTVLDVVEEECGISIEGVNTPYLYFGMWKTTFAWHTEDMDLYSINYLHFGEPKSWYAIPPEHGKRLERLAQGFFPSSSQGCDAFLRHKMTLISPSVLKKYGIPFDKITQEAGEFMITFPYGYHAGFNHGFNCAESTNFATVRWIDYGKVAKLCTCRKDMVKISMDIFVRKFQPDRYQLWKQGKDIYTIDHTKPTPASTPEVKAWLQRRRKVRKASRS
#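 System: N-terminal GST-fused human GASC-1 (KDM4C) fragment, residues 2-372 / Amount: 10 nM GST-KDM4C in enzyme reaction / Also added: H3K9me3 peptide with Fe(II)/2OG / Times: 30 min demethylation and 1 h detection at room temperature / Signal: LANCE TR-FRET / Read-out basis: Fall in 671/618 emission ratio as inhibition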
# T cruzi growth-2 – T. cruzi intracellular proliferation inhibitors, confirmation, cell-based, NIH3T3 host, beta-gal parasite, luminescence, cherry-pick; shares compounds with T cruzi growth-1; T. cruzi beta-gal in NIH3T3, GalScreen luminescence, 90 h; inhibition, % at 8.35 µM; 5,600 tested, 72% active; AID 651739, 2012;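 active = mean replicate inhibition above about 95% and at least 55% of replicates individually reaching it, limit read from the data; inconclusive = only one of the two criteria is met; inactive = neither criterion is met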
# T cruzi growth-3 – inhibitors of intracellular T. cruzi replication, confirmation, NIH3T3 host cells, beta-gal parasites, cherry-pick, set 2; shares compounds with T cruzi growth-1; T. cruzi beta-gal in NIH3T3, GalScreen luminescence, 90 h; inhibition, % at 2.09 µM; 5,600 tested, 21% active; AID 651740, 2012;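 active = mean inhibition above about 95%, with at least 55% of replicates also reaching it, limit read from the data; inconclusive = meets just one of the two conditions; inactive = meets neither condition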;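 also: plate controls were neutral control median for no effect and positive control median for full effect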
# 3T3 cytotox – cytotoxicity in mouse NIH/3T3 fibroblasts, confirmation, cytotoxicity control for T. cruzi proliferation inhibitor project, cell-based, cherry-pick, single point | shares compounds with T cruzi growth-1 | NIH/3T3 viability, CellTiter-Glo ATP luminescence, 90 h | cytotoxicity (signal decrease), % at 8.35 µM | 5,600 tested, 14% active | AID 651742, 2012;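 active = mean signal decrease across replicates above about 35% based on untreated-well scatter, with enough replicates individually passing, limit read from the data; inconclusive = no rule stated though some were filed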;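 also: 0% = median of neutral control wells and 100% = median of positive control wells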
# NIH3T3 tox 2 – NIH/3T3 fibroblast cytotoxicity, confirmation, cytotoxicity control, cell-based, cherry-pick, single point, set 2. 5,600 tested, 56% active. NIH/3T3 viability, CellTiter-Glo ATP luminescence, 90 h. AID 651744, 2012. inhibition, % at 24.9 µM. shares compounds with T cruzi growth-1;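 active = mean loss of cell viability signal at or above a set limit, and enough replicates individually reaching it; inconclusive = meets only the mean limit or only the replicate share; inactive = meets neither condition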;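 also: 0% = median of neutral control wells and 100% = median of positive control wells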
# * marks the source's active call; other numbers are inactive results; ? = inconclusive; · = no result shown. Only a selection was taken, and hits are over-represented in it overall.
SMILES,T cruzi growth-1,IDH1 R132H inh,GASC1 inh,T cruzi growth-2,T cruzi growth-3,3T3 cytotox,NIH3T3 tox 2
C[C@@H]1CCCCO[C@H](CN(C)C(=O)Cc2ccccc2)[C@H](C)CN([C@H](C)CO)C(=O)c2cc(N(C)C)ccc2O1,8,·,6,·,·,·,·
CO[C@@H]1CN(C)C(=O)c2cc(NC(=O)Nc3cccc(Cl)c3)ccc2OC[C@H](C)N(C)C[C@H]1C,-13,0,0,·,·,·,·
COc1cccc(NC(=O)N(C)C[C@H]2Oc3ncc(C#Cc4ccncc4)cc3C(=O)N([C@H](C)CO)C[C@H]2C)c1,·,7,6,·,·,·,·
O=C(NC1CCCC1)N1CCCCN2[C@H](CO)[C@H](c3ccc(/C=C/c4ccccc4)cc3)[C@@H]2C1,114*,·,0,95*,100*,16,103*
CCCNC(=O)N1CCC2(CC1)CN(C(=O)NC(C)C)[C@H](CO)c1c2c2ccc(OC)cc2n1C,·,·,-1,·,·,·,·
COc1ccc(CN(C)C[C@H]2Oc3ccc(NS(=O)(=O)c4c(C)noc4C)cc3CC(=O)N([C@H](C)CO)C[C@@H]2C)cc1,106*,3,1,83,50,2,15
CO[C@H]1CN(C)C(=O)c2ccc(NS(=O)(=O)c3cn(C)cn3)cc2OC[C@@H](C)NC[C@@H]1C,·,·,0,·,·,·,·
COc1ccccc1-c1ccc2c(c1)[C@H]1[C@H](CCN1S(=O)(=O)c1cn(C)cn1)[C@H](CO)N2,37,·,0,·,·,·,·
CC(=O)NC[C@H]1[C@@H](c2ccc(-c3cccnc3)cc2)[C@H](CO)N1C(=O)C1CCC1,22,·,-2,·,·,·,·
COc1cccc(S(=O)(=O)N2CCCCN3[C@H](CO)[C@H](c4ccc(C#CC5CC5)cc4)[C@@H]3C2)c1,105,·,-1,·,·,·,·
O=C1c2c(O)cc(O)c([C@@H]3C(=O)c4c(O)cc(O)cc4O[C@H]3c3ccc(O)cc3)c2O[C@@H](c2ccc(O)cc2)[C@@H]1O,·,3,·,·,·,·,·
COc1ccc(-c2ccc3c(c2)[C@H]2[C@H](CCN2C(=O)C2CCOCC2)[C@@H](CO)N3C)cc1,12,·,2,·,·,·,·
N#C[C@H]1[C@@H](c2ccc(-c3ccc(F)cc3)cc2)[C@H](CO)N1c1nc(-c2ccccc2)cs1,83,·,-3,·,·,·,·
C[C@H]1CCCCO[C@@H](CN(C)S(=O)(=O)c2ccccc2)[C@@H](C)CN([C@@H](C)CO)C(=O)c2cc(NC(=O)Nc3ccc(C(F)(F)F)cc3)ccc2O1,100*,·,0,100*,113*,19,8
C[C@H](CO)N1C[C@H](C)[C@@H](CN(C)Cc2ccc(Cl)c(Cl)c2)OCCCC[C@H](C)Oc2ccc(NS(=O)(=O)c3cccs3)cc2C1=O,?,·,-1,85,107*,11,104*
C[C@@H]1CN([C@H](C)CO)S(=O)(=O)c2ccc(-c3ccncc3)cc2O[C@H]1CN(C)Cc1ccc(Oc2ccccc2)cc1,53,0,3,·,·,·,·
O=S(=O)(c1ccc(F)cc1)N1CCCCN2[C@H](C1)[C@H](c1ccc(C#CC3CCCC3)cc1)[C@@H]2CO,116*,·,·,97*,87,27,54*
COc1ccc(S(=O)(=O)Nc2ccc3c(c2)CC(=O)N([C@H](C)CO)C[C@H](C)[C@@H](CN(C)C(=O)NC2CCCCC2)O3)cc1,14,-20,12,·,·,·,·
N#Cc1ccc(-c2ccc3c(c2)[C@@H]2[C@@H](CCN2Cc2ccc4c(c2)OCO4)[C@@H](CO)N3)cc1,101*,·,0,105*,102*,30,106*
COc1cccc(-c2cn(CC[C@H]3CC[C@H](NC(=O)CC4CC4)[C@H](CO)O3)nn2)c1,40,0,0,·,·,·,·
CCCN1[C@@H]2c3ccc(C4=CCCCC4)c(=O)n3C[C@H]1[C@H](CO)[C@H]2C(=O)NCCc1ccncc1,·,·,0,·,·,·,·
Cc1ccc(S(=O)(=O)Nc2ccc3c(c2)C(=O)N([C@@H](C)CO)C[C@@H](C)[C@@H](CN(C)CC2CC2)OCCCC[C@@H](C)O3)cc1,?,·,·,81,26,-13,-14
Cc1ccc(S(=O)(=O)Nc2ccc3c(c2)C(=O)N([C@H](C)CO)C[C@H](C)[C@@H](CN(C)S(=O)(=O)c2cccs2)OCCCC[C@H](C)O3)cc1,·,·,0,·,·,·,·
C[C@H]1CN([C@@H](C)CO)S(=O)(=O)c2ccc(/C=C/c3ccccc3)cc2O[C@@H]1CN(C)C(=O)Nc1ccc(F)cc1,127*,-2,-2,101*,93,1,60*
COc1ccccc1C#Cc1ccc2c(c1)[C@@H]1[C@@H](CCN1C(=O)c1cccc(F)c1)[C@H](CO)N2,·,·,-1,·,·,·,·
SMILES,T cruzi growth-1,IDH1 R132H inh,GASC1 inh,T cruzi growth-2,T cruzi growth-3,3T3 cytotox,NIH3T3 tox 2
C[C@H](CO)N1C[C@H](C)[C@H](CN(C)C(=O)C2CCCCC2)Oc2cc(-c3ccc(F)cc3)ccc2S1(=O)=O,119*,-1,-4,110*,71,?,100*
O=C(Nc1cccc(F)c1)N1CCCCN2[C@H](CO)[C@H](c3ccc(-c4ccccc4F)cc3)[C@@H]2C1,107*,·,1,96*,91,19,59*
O=C(NC(Cc1ccc(O)cc1)C(=O)O)c1ccccc1 (stereo unspecified),·,0,·,·,·,·,·
CC(C)NC(=O)N(C)C[C@H]1Oc2c(NC(=O)C3CC3)cccc2C(=O)N([C@@H](C)CO)C[C@H]1C,-11,·,0,·,·,·,·
COc1cccc(NC(=O)CSc2nnnn2C)c1,·,1,·,·,·,·,·
C[C@H](CO)N1C[C@H](C)[C@H](CN(C)S(=O)(=O)c2ccc(Cl)cc2)Oc2ccc(NC(=O)Nc3ccc(F)cc3)cc2C1=O,25,·,0,·,·,·,·
O=C(CSc1nc2[nH]ncc2c(=O)n1-c1ccccc1)Nc1ccc(F)c(Cl)c1,·,-1,·,·,·,·,·
C[C@H]1CN([C@@H](C)CO)C(=O)c2cccc(NC(=O)c3ccncc3)c2O[C@H]1CN(C)Cc1ccc(C(F)(F)F)cc1,94,-1,10,·,·,·,·
C[C@H](CO)N1C[C@H](C)[C@H](CN(C)Cc2ccc(Oc3ccccc3)cc2)Oc2c(NC(=O)c3ccc(-c4nccs4)cc3)cccc2C1=O,103*,·,-12,110*,109*,24,25*
CCCNC(=O)C[C@H]1C[C@@H]2c3cc(NC(=O)CN(C)C)ccc3O[C@@H]2[C@H](CO)O1,3,0,3,·,·,·,·
Cc1ccc2nc(-c3cccnc3)cc(C(=O)Nc3ccc(S(=O)(=O)NC(C)(C)C)cc3)c2c1,·,0,·,·,·,·,·
COCC#Cc1ccc2c(c1)O[C@H](CN(C)Cc1ccccc1)[C@H](C)CN([C@@H](C)CO)S2(=O)=O,48,0,0,·,·,·,·

# High-throughput results (PubChem)
